For data set [1], the system named is Plasmodium falciparum. The data set is described as follows: Antimalarial activity against chloroquine-resistant and mefloquine-sensitive Plasmodium falciparum W2 ring stage form infected in human erythrocytes by spectrophotometric analysis. Type of data set: functional, organism-based. The gist of the method: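 W2 clone grown in A+ human erythrocytes in RPMI 1640 with 1% Albumax II. Sorbitol-synchronized rings at 1.5% hematocrit and 0.05% parasitemia; compounds from 10 mg/mL DMSO stock, final 0.02% DMSO; triplicate per dose. Growth read by anti-HRPII ELISA (TMB, A450) versus drug-free cultures; IC50 from sigmoid dose-response fits.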

A short description of data set [2]: Cytotoxicity in African green monkey BGM cells assessed as reduction in cell viability incubated for 24 hrs by MTT assay. Type of data set: cell-based. Particulars: Chlorocebus aethiops. The gist of the method: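 BGM monkey kidney cells kept in RPMI 1640 with 10% heat-inactivated fetal serum at 37 °C, 5% CO2. Seeded at 5 × 10^3 cells/well and allowed to adhere 18 h. Exposed 24 h to 200–25 μg/mL from a 20 mg/mL DMSO stock. MTT added for 3 h, formazan dissolved in DMSO, OD read at 570/630 nm. Viability as % of untreated control; EC50 derived from this.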

The nature of data set [3]: Selectivity index, ratio of EC50 for African green monkey BGM cells to IC50 for chloroquine-resistant mefloquine-sensitive Plasmodium falciparum W2 ring stage form infected in human erythrocytes. Type of data set: toxicity, cell-based. Particulars: read-out: Selectivity Index. In short, it runs like this:
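SI = BGM EC50 / W2 IC50. BGM cells seeded at 5 × 10^3/well, adhered 18 h, exposed 24 h at 37 °C, 5% CO2 to 200–25 µg/mL (20 mg/mL DMSO stock). MTT added 3 h, formazan in DMSO, OD 570/630 nm; viability as % untreated. W2 IC50 from HRPII ELISA on synchronized rings.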

The test system of data set [4] is Plasmodium berghei. The data set is described as follows: Antimalarial activity against Plasmodium berghei NK65 infected in mouse assessed as reduction in parasite growth at 50 mg/kg, po administered daily for 3 consecutive days and measured on day 5 post parasite inoculation relative to control. The class given is functional. The arrangement: scale not given: the % may be the effect or the level left. In short, it runs like this:
(§1)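 Suppressive test: mice inoculated i.p. with 1 × 10^5 P. berghei NK65-infected erythrocytes, randomized about 24 h later to groups of five. Dosed orally once daily for three consecutive days, freshly diluted in 3% DMSO in RPMI; vehicle controls included. Parasitemia was read on days 5, 7 and 9 from Giemsa-stained, methanol-fixed tail-blood thin smears at 1000X. Inhibition is given relative to untreated mice, taken as 100% growth.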

The subject of data set [5] is Plasmodium berghei. In words: Antimalarial activity against Plasmodium berghei NK65 infected in mouse assessed as reduction in parasite growth at 50 mg/kg, po administered daily for 3 consecutive days and measured on day 7 post parasite inoculation relative to control. The class given is functional. The arrangement: scale not given: the % may be the effect or the level left. The gist of the method:
as §1

Data set [6] has as its system Plasmodium berghei. In words: Antimalarial activity against Plasmodium berghei NK65 infected in mouse assessed as reduction in parasite growth at 50 mg/kg, po administered daily for 3 consecutive days and measured on day 9 post parasite inoculation relative to control. Type of data set: functional. The arrangement: scale not given: the % may be the effect or the level left. The gist of the method:
as §1

In data set [7] the test system is Plasmodium berghei. The data set is described as follows: Antimalarial activity against Plasmodium berghei NK65 infected in mouse assessed as parasite survival at 50 mg/kg, po administered daily for 3 consecutive days (reference value: 13+/- 3 days). The class given is functional. The gist of the method:
(§2)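 P. berghei NK65 (weekly blood passage); mice infected i.p. with 1 × 10^5 infected erythrocytes, grouped five per cage about 24 h later. Dosed orally once daily for three days in 3% DMSO/RPMI: test compounds at 50 mg/kg, CQ and MQ at 20 mg/kg, vehicle controls. Tail-blood Giemsa thin smears on days 5, 7 and 9; survival recorded in days.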

The subject of data set [8] is Plasmodium berghei. In words: Antimalarial activity against Plasmodium berghei NK65 infected in mouse assessed as reduction in parasite growth at 20 mg/kg, po administered daily for 3 consecutive days and measured on day 5 post parasite inoculation relative to control. Set-up: scale not given: the % may be the effect or the level left. Type of data set: functional. In short, it runs like this: as §1

Data set [9] relates to Plasmodium berghei. In words: Antimalarial activity against Plasmodium berghei NK65 infected in mouse assessed as reduction in parasite growth at 20 mg/kg, po administered daily for 3 consecutive days and measured on day 7 post parasite inoculation relative to control. Type of data set: functional. The arrangement: scale not given: the % may be the effect or the level left. The gist of the method: as §1

The test system of data set [10] is Plasmodium berghei. In words: Antimalarial activity against Plasmodium berghei NK65 infected in mouse assessed as reduction in parasite growth at 20 mg/kg, po administered daily for 3 consecutive days and measured on day 9 post parasite inoculation relative to control. The class given is functional. Set-up: scale not given: the % may be the effect or the level left. The gist of the method: as §1

Data set [11] relates to Plasmodium berghei. The data set is described as follows: Antimalarial activity against Plasmodium berghei NK65 infected in mouse assessed as parasite survival at 20 mg/kg, po administered daily for 3 consecutive days (reference value: 13+/- 3 days). The class given is functional. The gist of the method: as §2

The structures appear in SMILES notation.

`FC(F)(F)c1cc(Nc2ccccc2)c2cccc(C(F)(F)F)c2n1` came in with an IC50 in data set [1] of 28 µM. Besides, the EC50 in [2] is under 22.5 µM. The selectivity ratio in data set [3] was under 0.83.

Regarding `Cc1nnc(Nc2cc(C(F)(F)F)nc3c(C(F)(F)F)cccc23)[nH]1`, half-maximal inhibition in data set [1] (IC50) required 0.083 µM. Also, the EC50 in data set [2] was found to be 11 µM. The selectivity ratio in data set [3] stood at 132. For the same compound, the values for the Activity in data set [4], in data set [5] and in data set [6] were 66%, 30% and 23%, respectively. The Survival in [7] was determined as 19 days.

For the compound `FC(F)(F)c1cc(Nc2ccncc2)c2cccc(C(F)(F)F)c2n1`, the IC50 in data set [1] stood at 8.4 µM. The EC50 in data set [2] was over 560 µM. Moreover, the selectivity ratio in data set [3] is over 66.7. Besides, the results for the Activity in data set [4], in [5] and in data set [6] were 25%, 42% and 11%, respectively. Besides, the Survival in [7] was found to be 15 days.

For the compound `COc1ccc(Nc2cc(C(F)(F)F)nc3c(C(F)(F)F)cccc23)cc1OC`, in data set [1], the IC50 turned out to be 4.8 µM. Also, in data set [2], the EC50 worked out at 130 µM. Also, in [3], the selectivity ratio was found to be 27.

Compound `FC(F)(F)c1cc(Nc2nnc(C(F)(F)F)[nH]2)c2cccc(C(F)(F)F)c2n1` came in with an IC50 in data set [1] of 11.5 µM. Besides, the EC50 in data set [2] was 84.2 µM. Also, in data set [3], the selectivity ratio is 7.3.

Consider `Cc1nnc(Nc2cc(C(F)(F)F)nc3c(C(F)(F)F)cccc23)s1`, for which it took 1.8 µM to reach half-maximal inhibition in data set [1] (IC50). Besides, the EC50 in data set [2] was found to be 1.5 µM. Besides, in data set [3], the selectivity ratio was determined as 0.8.

Take `O[C@@H](c1cc(C(F)(F)F)nc2c(C(F)(F)F)cccc12)[C@H]1CCCCN1` (relative stereo) [(S,R)-MEFLOQUINE]: in [1], the concentration for half-maximal inhibition (IC50) was found to be 0.019 µM. Further, in data set [2], the EC50 was 15 µM. Moreover, the selectivity ratio in data set [3] was found to be 789. In addition, the Activity is given as 98% in data set [8], 98% in data set [9] and 99% in data set [10]. In addition, the Survival in data set [11] is over 30 days.

`FC(F)(F)c1cc(NC2CCCCC2)c2cccc(C(F)(F)F)c2n1` displayed an IC50 in data set [1] of 11 µM. Moreover, the EC50 in [2] is 127 µM. Besides, the selectivity ratio in data set [3] was determined as 11.5.

The compound `FC(F)(F)c1cc(Nc2ccc3ccccc3c2)c2cccc(C(F)(F)F)c2n1` came in with an IC50 in [1] of 9.6 µM. Also, the EC50 in data set [2] was found to be 12.3 µM. For the same compound, in data set [3], the selectivity ratio stood at 1.2.

In [1], `Fc1ccc(Nc2cc(C(F)(F)F)nc3c(C(F)(F)F)cccc23)cc1` showed an IC50 of 16 µM. Moreover, the EC50 in data set [2] was under 42.8 µM. Besides, in data set [3], the selectivity ratio is under 2.67.

For the compound `CCN(CC)CCCC(C)Nc1ccnc2cc(Cl)ccc12` (stereo not given) [CHLOROQUINE], the EC50 in [2] was determined as 907 µM. Besides, the Activity is 99% in data set [8], 99% in data set [9] and 84% in [10]. Also, the Survival in [11] is 24 days.

In data set [1], `FC(F)(F)c1cc(N2CCNCC2)c2cccc(C(F)(F)F)c2n1` returned an IC50 of 31.5 µM. In addition, in [2], the EC50 was determined as 17.2 µM. Besides, in [3], the selectivity ratio worked out at 0.5.

On to `FC(F)(F)c1cc(Nc2ccccn2)c2cccc(C(F)(F)F)c2n1`, for which, in data set [1], 19.6 µM corresponded to half-maximal inhibition (IC50). Further, the concentration giving a half-maximal response (EC50) in [2] was under 44.8 µM. The selectivity ratio in [3] is under 2.29.

Compound `Clc1ccc2c(Nc3ccncc3)ccnc2c1` yielded an IC50 in data set [1] of 11.7 µM. In addition, the 50% effective concentration (EC50) in [2] was 784 µM. The selectivity ratio in data set [3] is 67.

The compound `Oc1ccc(Nc2cc(C(F)(F)F)nc3c(C(F)(F)F)cccc23)cc1` yielded an IC50 in [1] of 24.1 µM. The EC50 in data set [2] worked out at 672 µM. In addition, the selectivity ratio in data set [3] was under 27.9.

As for `FC(F)(F)c1cc(N2CCOCC2)c2cccc(C(F)(F)F)c2n1`, the IC50 in [1] was over 143 µM. Also, the EC50 in data set [2] stood at 1680 µM. In addition, in [3], the selectivity ratio was under 11.7.

The compound `FC(F)(F)c1cc(Nc2nnc[nH]2)c2cccc(C(F)(F)F)c2n1` showed an IC50 in [1] of 2.9 µM. The EC50 in [2] is under 23.1 µM. For the same compound, in [3], the selectivity ratio was under 8.

With `FC(F)(F)c1cc(Nc2ccccc2C(F)(F)F)c2cccc(C(F)(F)F)c2n1`, the IC50 in data set [1] is 33 µM. In data set [2], the EC50 was under 18.9 µM. Besides, in data set [3], the selectivity ratio is under 0.57.

`FC(F)(F)c1cc(Nc2ncccn2)c2cccc(C(F)(F)F)c2n1`: in data set [1], the IC50 was 8.4 µM. Further, the EC50 in data set [2] is over 559 µM. The selectivity ratio in data set [3] is over 66.5. The Activity amounted to 61% in [4], 35% in data set [5] and 31% in data set [6]. For the same compound, the Survival in data set [7] worked out at 13 days.

Values taken from ChEMBL document CHEMBL4368928, “New hybrid trifluoromethylquinolines as antiplasmodium agents” (Bioorg Med Chem, 2019).
